According to ChEMBL document CHEMBL1126896, “Preparation and anti-HIV activity of O-acylated heparin and dermatan sulfate derivatives with low anticoagulant effect” (J Med Chem, 1993):

Assays:
MT4 [1] = assay: Selectivity index for CC50 (cytotoxic concentration based on reduction of viability of mock-infected MT-4 cells) to that of EC50 against HIV-2; type: functional
How it was run: (§1)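 MT-4 cells at 3 × 10^5 cells/mL were infected with HIV-1 IIIB or HIV-2 ROD at 100 CCID50/mL, or mock-infected, alongside serial compound dilutions. Viability was read by MTT after 5 days at 37 °C. CC50 comes from mock-infected cells and EC50 from protection against cytopathicity. Index = CC50/EC50.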

[2] = In vitro anticoagulant activity determined by clotting test of activated partial thromboplastin time (APTT) on a pool of human plasma; type: functional
How it was run: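 Activated partial thromboplastin time clotting test on pooled human plasma, run on an automatic coagulometer. Activities were calculated according to the European Pharmacopoeia.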

MT4 [3] = assay: Effective concentration to achieve 50% protection of MT-4 cells against the cytopathic effect of HIV-2; type: functional, cell-based
MT4 [4] = assay: Effective concentration to achieve 50% protection of MT-4 cells against the cytopathic effect of HIV-1; type: functional, cell-based
MT4 [5] = assay: Selectivity index for CC50 (cytotoxic concentration based on the reduction of the viability of mock-infected MT-4 cells) to that of EC50 against HIV-1; type: functional; how it was run: as §1
HuT78 [6] = assay: Giant-cell formation between persistently HIV-2 infected HUT-78 cells and uninfected MOLT-4 cells; type: functional, cell-based
How it was run: (§2)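 MOLT-4 cells were co-cultured with an equal number of HUT-78 cells persistently infected with HIV-1 IIIB or HIV-2 ROD, with varying compound concentrations. Syncytia were counted by flow cytofluorography after 24 h. EC50 is the concentration giving 50% protection against giant-cell formation.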

HuT78 [7] = assay: Giant-cell formation between persistently HIV-1 infected HUT-78 cells and uninfected MOLT-4 cells; type: functional, cell-based; how it was run: as §2
[8] = Homo sapiens, MT4, read-out: EC50
[9] = Homo sapiens, HuT78, read-out: EC50

SMILES	Selectivity index (MT4 [1])	APTT [2]	EC50 (MT4 [3]; [8])	EC50 (MT4 [4]; [8])	Selectivity index (MT4 [5])	EC50 (HuT78 [6]; [9])	EC50 (HuT78 [7]; [9])	EC50 (MT4 [3]; mt4)	EC50 (HuT78 [6]; hut78)	EC50 (HuT78 [7]; hut78)	EC50 (MT4 [4]; mt4)
CCCC(=O)OC/C(=C\C(=O)[O-])OC1OC(COS(=O)(=O)[O-])C(OC2OC(C(=O)[O-])C(OC3OC(COS(=O)(=O)[O-])C(OC4OC(C(=O)[O-])C(OC5OC(COS(=O)(=O)[O-])C(O)C(OC(=O)CCC)C5NC(C)=O)C(OC(=O)CCC)C4OS(=O)(=O)[O-])C(OC(=O)CCC)C3NC(C)=O)C(OC(=O)CCC)C2OS(=O)(=O)[O-])C(OC(=O)CCC)C1NC(C)=O.[Na+].[Na+].[Na+].[Na+].[Na+].[Na+].[Na+].[Na+] (stereo unspecified)	>417	6 IU mg-1	1.2 µg/mL	0.5 µg/mL	>1000	20 µg/mL	15 µg/mL	–	–	–	–
CCCCCC(=O)OC/C(=C\C(=O)[O-])OC1OC(COS(=O)(=O)[O-])C(OC2OC(C(=O)[O-])C(OC3OC(COS(=O)(=O)[O-])C(OC4OC(C(=O)[O-])C(OC5OC(CS(=O)(=O)[O-])C(O)C(OC(=O)CCCCC)C5NS(=O)(=O)[O-])C(OC(=O)CCCCC)C4OS(=O)(=O)[O-])C(OC(=O)CCCCC)C3NS(=O)(=O)[O-])C(OC(=O)CCCCC)C2OS(=O)(=O)[O-])C(OC(=O)CCCCC)C1NS(=O)(=O)[O-].[Na+].[Na+].[Na+].[Na+].[Na+].[Na+].[Na+].[Na+].[Na+].[Na+].[Na+] (stereo in doubt; 3g)	>650	–	–	–	–	–	–	0.8 µg/mL	75 µg/mL	6 µg/mL	–
CCCCCC(=O)OC/C(=C\C(=O)[O-])OC1OC(COS(=O)(=O)[O-])C(OC2OC(C(=O)[O-])C(OC3OC(COS(=O)(=O)[O-])C(OC4OC(C(=O)[O-])C(OC5OC(CS(=O)(=O)[O-])C(O)C(OC(=O)CCCCC)C5NS(=O)(=O)[O-])C(OC(=O)CCCCC)C4OS(=O)(=O)[O-])C(OC(=O)CCCCC)C3NS(=O)(=O)[O-])C(OC(=O)CCCCC)C2OS(=O)(=O)[O-])C(OC(=O)CCCCC)C1NS(=O)(=O)[O-].[Na+].[Na+].[Na+].[Na+].[Na+].[Na+].[Na+].[Na+].[Na+].[Na+].[Na+] (stereo in doubt; 3i)	>1666	–	–	–	>2600	–	–	0.3 µg/mL	13 µg/mL	–	–
CCCCCC(=O)OC/C(=C\C(=O)[O-])OC1OC(COS(=O)(=O)[O-])C(OC2OC(C(=O)[O-])C(OC3OC(COS(=O)(=O)[O-])C(OC4OC(C(=O)[O-])C(OC5OC(CS(=O)(=O)[O-])C(O)C(OC(=O)CCCCC)C5NS(=O)(=O)[O-])C(OC(=O)CCCCC)C4OS(=O)(=O)[O-])C(OC(=O)CCCCC)C3NS(=O)(=O)[O-])C(OC(=O)CCCCC)C2OS(=O)(=O)[O-])C(OC(=O)CCCCC)C1NS(=O)(=O)[O-].[Na+].[Na+].[Na+].[Na+].[Na+].[Na+].[Na+].[Na+].[Na+].[Na+].[Na+] (stereo in doubt; 3j)	–	–	–	–	>1250	–	–	–	10 µg/mL	2 µg/mL	0.4 µg/mL
CCCC(=O)OC/C(=C\C(=O)[O-])O[C@H]1O[C@H](COS(=O)(=O)[O-])[C@@H](O[C@@H]2O[C@@H](C(=O)[O-])[C@@H](O[C@H]3O[C@H](COS(=O)(=O)[O-])[C@@H](O[C@@H]4O[C@@H](C(=O)[O-])[C@@H](O[C@H]5O[C@H](CS(=O)(=O)[O-])[C@@H](O)[C@H](OC(=O)CCC)[C@H]5NS(=O)(=O)[O-])[C@H](OC(=O)CCC)[C@H]4OS(=O)(=O)[O-])[C@H](OC(=O)CCC)[C@H]3NS(=O)(=O)[O-])[C@H](OC(=O)CCC)[C@H]2OS(=O)(=O)[O-])[C@H](OC(=O)CCC)[C@H]1NS(=O)(=O)[O-].[Na+].[Na+].[Na+].[Na+].[Na+].[Na+].[Na+].[Na+].[Na+].[Na+].[Na+] (stereo in doubt; 4c)	40000	2.7 IU mg-1	–	–	80	–	–	0.01 µg/mL	–	57.5 µg/mL	5 µg/mL
CCCC(=O)OC/C(=C\C(=O)[O-])O[C@H]1O[C@H](COS(=O)(=O)[O-])[C@@H](O[C@@H]2O[C@@H](C(=O)[O-])[C@@H](O[C@H]3O[C@H](COS(=O)(=O)[O-])[C@@H](O[C@@H]4O[C@@H](C(=O)[O-])[C@@H](O[C@H]5O[C@H](CS(=O)(=O)[O-])[C@@H](O)[C@H](OC(=O)CCC)[C@H]5NS(=O)(=O)[O-])[C@H](OC(=O)CCC)[C@H]4OS(=O)(=O)[O-])[C@H](OC(=O)CCC)[C@H]3NS(=O)(=O)[O-])[C@H](OC(=O)CCC)[C@H]2OS(=O)(=O)[O-])[C@H](OC(=O)CCC)[C@H]1NS(=O)(=O)[O-].[Na+].[Na+].[Na+].[Na+].[Na+].[Na+].[Na+].[Na+].[Na+].[Na+].[Na+] (stereo in doubt; 4d)	>12500	2.9 IU mg-1	–	–	>382	–	–	0.04 µg/mL	–	37.3 µg/mL	1.31 µg/mL
CCCC(=O)OC/C(=C\C(=O)[O-])O[C@H]1O[C@H](COS(=O)(=O)[O-])[C@@H](O[C@@H]2O[C@@H](C(=O)[O-])[C@@H](O[C@H]3O[C@H](COS(=O)(=O)[O-])[C@@H](O[C@@H]4O[C@@H](C(=O)[O-])[C@@H](O[C@H]5O[C@H](CS(=O)(=O)[O-])[C@@H](O)[C@H](OC(=O)CCC)[C@H]5NS(=O)(=O)[O-])[C@H](OC(=O)CCC)[C@H]4OS(=O)(=O)[O-])[C@H](OC(=O)CCC)[C@H]3NS(=O)(=O)[O-])[C@H](OC(=O)CCC)[C@H]2OS(=O)(=O)[O-])[C@H](OC(=O)CCC)[C@H]1NS(=O)(=O)[O-].[Na+].[Na+].[Na+].[Na+].[Na+].[Na+].[Na+].[Na+].[Na+].[Na+].[Na+] (stereo in doubt; 4e)	>7142	4.5 IU mg-1	–	–	>526	–	–	0.07 µg/mL	–	43.7 µg/mL	0.95 µg/mL
CCCC(=O)OC/C(=C\C(=O)[O-])O[C@H]1O[C@H](COS(=O)(=O)[O-])[C@@H](O[C@@H]2O[C@@H](C(=O)[O-])[C@@H](O[C@H]3O[C@H](COS(=O)(=O)[O-])[C@@H](O[C@@H]4O[C@@H](C(=O)[O-])[C@@H](O[C@H]5O[C@H](CS(=O)(=O)[O-])[C@@H](O)[C@H](OC(=O)CCC)[C@H]5NS(=O)(=O)[O-])[C@H](OC(=O)CCC)[C@H]4OS(=O)(=O)[O-])[C@H](OC(=O)CCC)[C@H]3NS(=O)(=O)[O-])[C@H](OC(=O)CCC)[C@H]2OS(=O)(=O)[O-])[C@H](OC(=O)CCC)[C@H]1NS(=O)(=O)[O-].[Na+].[Na+].[Na+].[Na+].[Na+].[Na+].[Na+].[Na+].[Na+].[Na+].[Na+] (stereo in doubt; 4f)	>1667	6.1 IU mg-1	–	–	>1136	–	–	0.3 µg/mL	–	1.3 µg/mL	0.44 µg/mL
CCCC(=O)OC/C(=C\C(=O)[O-])O[C@H]1O[C@H](COS(=O)(=O)[O-])[C@@H](O[C@@H]2O[C@@H](C(=O)[O-])[C@@H](O[C@H]3O[C@H](COS(=O)(=O)[O-])[C@@H](O[C@@H]4O[C@@H](C(=O)[O-])[C@@H](O[C@H]5O[C@H](CS(=O)(=O)[O-])[C@@H](O)[C@H](OC(=O)CCC)[C@H]5NS(=O)(=O)[O-])[C@H](OC(=O)CCC)[C@H]4OS(=O)(=O)[O-])[C@H](OC(=O)CCC)[C@H]3NS(=O)(=O)[O-])[C@H](OC(=O)CCC)[C@H]2OS(=O)(=O)[O-])[C@H](OC(=O)CCC)[C@H]1NS(=O)(=O)[O-].[Na+].[Na+].[Na+].[Na+].[Na+].[Na+].[Na+].[Na+].[Na+].[Na+].[Na+] (stereo in doubt; 4h)	>2174	9.7 IU mg-1	–	–	>1786	–	–	0.23 µg/mL	–	7.5 µg/mL	0.28 µg/mL
CCCC(=O)OC/C(=C\C(=O)[O-])O[C@H]1O[C@H](COS(=O)(=O)[O-])[C@@H](O[C@@H]2O[C@@H](C(=O)[O-])[C@@H](O[C@H]3O[C@H](COS(=O)(=O)[O-])[C@@H](O[C@@H]4O[C@@H](C(=O)[O-])[C@@H](O[C@H]5O[C@H](CS(=O)(=O)[O-])[C@@H](O)[C@H](OC(=O)CCC)[C@H]5NS(=O)(=O)[O-])[C@H](OC(=O)CCC)[C@H]4OS(=O)(=O)[O-])[C@H](OC(=O)CCC)[C@H]3NS(=O)(=O)[O-])[C@H](OC(=O)CCC)[C@H]2OS(=O)(=O)[O-])[C@H](OC(=O)CCC)[C@H]1NS(=O)(=O)[O-].[Na+].[Na+].[Na+].[Na+].[Na+].[Na+].[Na+].[Na+].[Na+].[Na+].[Na+] (stereo in doubt; 4i)	>2941	16.8 IU mg-1	–	–	>1852	–	–	0.16 µg/mL	–	2.1 µg/mL	0.27 µg/mL
CCCC(=O)OC/C(=C\C(=O)[O-])O[C@H]1O[C@H](COS(=O)(=O)[O-])[C@@H](O[C@@H]2O[C@@H](C(=O)[O-])[C@@H](O[C@H]3O[C@H](COS(=O)(=O)[O-])[C@@H](O[C@@H]4O[C@@H](C(=O)[O-])[C@@H](O[C@H]5O[C@H](CS(=O)(=O)[O-])[C@@H](O)[C@H](OC(=O)CCC)[C@H]5NS(=O)(=O)[O-])[C@H](OC(=O)CCC)[C@H]4OS(=O)(=O)[O-])[C@H](OC(=O)CCC)[C@H]3NS(=O)(=O)[O-])[C@H](OC(=O)CCC)[C@H]2OS(=O)(=O)[O-])[C@H](OC(=O)CCC)[C@H]1NS(=O)(=O)[O-].[Na+].[Na+].[Na+].[Na+].[Na+].[Na+].[Na+].[Na+].[Na+].[Na+].[Na+] (stereo in doubt; 4k)	>1923	29.3 IU mg-1	–	–	>980	–	–	0.26 µg/mL	–	2 µg/mL	0.51 µg/mL
